From ChEMBL document CHEMBL1122185, “Tricyclics with analgesic and antidepressant activity. 2. [[(Alkylamino)ethyl]thio]dibenzo[b,f]thiepins and 10,11-dihydro derivatives” (1982)
Where “and” joins values, the source holds several entries; their conditions need not be identical. Identical values can stand only once.

Legend:
Format in all cases: functional
Mus musculus [1] = assay: Antidepressant activity was determined to prevent tetrabenazine-induced ptosis(TBZ) after oral administration in mice
Method in brief: (§1)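 Mouse model measuring prevention of tetrabenazine-induced ptosis, with dosing orally or intraperitoneally. The vehicle was distilled water with a few drops of Tween 80. ED50 values were calculated by linear-regression analysis, with 95% confidence limits in parentheses.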

Mus musculus [2] = assay: Analgesic activity was determined for delay in response to noxious heat stimuli after subcutaneous administration in mice, in tail flick assay; settings: for ED50: sc
Method in brief: (§2)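 D'Amour-Smith tail-flick method in mice: delay in response to a noxious heat stimulus. Compounds were given in a vehicle of distilled water with a few drops of Tween 80. ED50 was calculated by linear-regression analysis with 95% confidence limits.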

Mus musculus [3] = assay: Analgesic activity was determined for inhibition of phenyl-p-quinone-induced writhing (PQW) after subcutaneous administration in mice; settings: for ED50: sc
Method in brief: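 Mice were given phenyl-p-quinone to induce writhing, and inhibition of writhing was scored after subcutaneous dosing. The vehicle was distilled water with a few drops of Tween 80. ED50 was obtained by linear regression with 95% confidence limits.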

Rattus norvegicus [4] = assay: Antidepressant activity was determined for potentiation of head twitching induced by 5-hydroxytryptophan-(5-HTP) after intraperitoneal administration in pargyline-pretreated rats; settings: ip
Method in brief: (§3)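 In pargyline-pretreated rats, potentiation of 5-hydroxytryptophan-induced head twitching (stereotypy) was measured after intraperitoneal dosing. The vehicle was distilled water plus a few drops of Tween 80. ED50 was derived by linear regression with 95% confidence limits.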

Mus musculus [5] = assay: Antidepressant activity was determined to prevent tetrabenazine-induced ptosis(TBZ) after oral administration in mice.(value in parentheses indicates 95% confidence limits).; method in brief: as §1
Mus musculus [6] = assay: Analgesic activity was determined for delay in response to noxious heat stimuli after intraperitoneal administration in mice, in tail flick assay; method in brief: as §2
Mus musculus [7] = assay: Antidepressant activity was determined to prevent tetrabenazine-induced ptosis(TBZ) after intraperitoneal administration in mice; settings: ip; method in brief: as §1
Rattus norvegicus [8] = assay: Antidepressant activity was determined for potentiation of head twitching induced by 5-hydroxytryptophan-(5-HTP) after intraperitoneal administration in pargyline-pretreated rats,; settings: ip; method in brief: as §3
[9] = Mus musculus, po, read-out: ED50

Structure (SMILES) | ED50 (Mus musculus [2]) | ED50 (Mus musculus [3]) | ED50 (Rattus norvegicus [4]) | ED50 (Mus musculus [1]; [9]) | other results
CN(C)CCCN1c2ccccc2CCc2ccccc21 [IMIPRAMINE] | > 25 mg/kg | 10.7 mg/kg | > 10 mg/kg | – | ED50 (Mus musculus [1]): 2.8 mg/kg and 1.3 mg/kg
CNCCSC1=Cc2ccccc2Sc2ccc(O)cc21 | > 25 mg/kg | > 10 mg/kg | > 10 mg/kg | 2 mg/kg | –
CNCCSC1=Cc2ccccc2Sc2ccccc21 | > 25 mg/kg | – | > 10 mg/kg | – | ED50 (Mus musculus [5]): 23.9 mg/kg
CNCCSC1Cc2ccccc2Sc2ccc(Cl)cc21 (stereo unspecified) | – | 4.4 mg/kg | 50 mg/kg | – | ED50 (Mus musculus [6]; ip): 63.6 mg/kg
CNCCSC1Cc2ccccc2Sc2ccc(F)cc21 (stereo unspecified) | – | 2.9 mg/kg | 8.1 mg/kg | 1.5 mg/kg | ED50 (Mus musculus [7]): 0.28 mg/kg; Inhibition (Mus musculus [6]): 60%
CN(C)CCSC1=Cc2ccccc2Sc2ccc(Cl)cc21 | > 25 mg/kg | 14.6 mg/kg | > 10 mg/kg | 3.7 mg/kg | –
CNCCSC1=Cc2ccccc2Sc2ccc(Cl)cc21 | > 25 mg/kg | 12.5 mg/kg | > 10 mg/kg | – | –
CNCCSC1Cc2ccccc2Sc2ccccc21 (stereo unspecified) | – | 4.2 mg/kg | > 10 mg/kg | 8 mg/kg | Inhibition (Mus musculus [2]): 60%
CN(C)CCSC1Cc2ccccc2Sc2ccc(Cl)cc21 (stereo unspecified) | > 25 mg/kg | > 10 mg/kg | > 10 mg/kg | – | –
CN(C)CCSC1=Cc2ccccc2Sc2ccc(F)cc21 | > 25 mg/kg | > 10 mg/kg | > 10 mg/kg | – | ED50 (Mus musculus [5]): 3.6 mg/kg
CC(C)=CCN1CC[C@]2(C)c3cc(O)ccc3C[C@H]1[C@H]2C [(+)-PENTAZOCINE] | 14.6 mg/kg | 2.4 mg/kg | – | – | –
CNCCSC1=Cc2ccccc2Sc2ccc(F)cc21 | – | 8.9 mg/kg | > 10 mg/kg | 5.2 mg/kg | Inhibition (Mus musculus [2]): 50%
CN(C)CCSC1=Cc2ccccc2Sc2ccccc21 | > 25 mg/kg | – | > 10 mg/kg | > 20 mg/kg | Inhibition (Mus musculus [3]): 64%
CN(C)CCSC1Cc2ccccc2Sc2ccccc21 (stereo unspecified) | – | 3.3 mg/kg | > 10 mg/kg | – | Inhibition (Mus musculus [1]): 60%; Inhibition (Mus musculus [2]): 60%
CN(C)CCSC1Cc2ccccc2Sc2ccc(F)cc21 (stereo unspecified) | > 25 mg/kg | 9 mg/kg | – | 1.2 mg/kg | ED50 (Mus musculus [1]): 0.91 mg/kg; ED50 (Rattus norvegicus [8]): > 10 mg/kg
